Most compounds without a hit are left out; they make up all but 2.3% or so of the library.
TRPC4 act = opens the mouse TRPC4 cation channel; 310,000 tested, 0.49% active; B-score at 10 µM; AID 2237; HEK293 TRPC4beta/mu-opioid, Fluo4 calcium fluorescence; stronger effect = higher value; Q9QUQ5;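 active = B-score above 5 SD of library B-scores, and initial fluorescence ratio not above library mean plus 5 SD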;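 note: positive B-score marks a calcium rise read as TRPC4 activation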
Target sequence (Q9QUQ5 whole entry, looked up): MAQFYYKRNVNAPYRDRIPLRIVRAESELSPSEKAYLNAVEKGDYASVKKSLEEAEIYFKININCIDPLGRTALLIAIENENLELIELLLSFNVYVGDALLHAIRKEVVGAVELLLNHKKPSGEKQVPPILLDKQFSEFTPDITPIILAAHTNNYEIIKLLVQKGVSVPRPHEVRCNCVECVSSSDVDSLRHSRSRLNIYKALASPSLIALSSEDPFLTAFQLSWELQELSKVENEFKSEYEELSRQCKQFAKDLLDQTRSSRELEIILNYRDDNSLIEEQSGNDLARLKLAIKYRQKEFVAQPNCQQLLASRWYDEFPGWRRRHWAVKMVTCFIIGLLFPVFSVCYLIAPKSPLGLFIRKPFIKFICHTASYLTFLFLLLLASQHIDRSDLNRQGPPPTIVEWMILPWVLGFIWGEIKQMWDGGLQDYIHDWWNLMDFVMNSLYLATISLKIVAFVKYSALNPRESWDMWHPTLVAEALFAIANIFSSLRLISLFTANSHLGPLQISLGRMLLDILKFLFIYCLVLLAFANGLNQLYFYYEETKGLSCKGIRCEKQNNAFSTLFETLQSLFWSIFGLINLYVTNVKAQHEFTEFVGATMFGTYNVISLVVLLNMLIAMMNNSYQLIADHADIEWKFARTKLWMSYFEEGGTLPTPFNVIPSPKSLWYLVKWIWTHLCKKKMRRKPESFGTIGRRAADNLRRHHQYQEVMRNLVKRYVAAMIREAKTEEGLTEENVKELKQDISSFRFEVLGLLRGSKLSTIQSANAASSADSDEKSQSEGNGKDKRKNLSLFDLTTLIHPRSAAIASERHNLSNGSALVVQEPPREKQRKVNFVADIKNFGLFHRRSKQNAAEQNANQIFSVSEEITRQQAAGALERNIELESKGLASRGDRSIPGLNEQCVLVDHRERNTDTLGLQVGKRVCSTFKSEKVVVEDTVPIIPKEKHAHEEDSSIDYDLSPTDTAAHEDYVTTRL
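system = HEK293 cells stably co-expressing mouse TRPC4beta and mu-opioid receptor | schedule = Fluo4 dye loading 45 min at room temperature, 110 s recording | measure = B-scored integrated calcium fluorescence ratio | signal = Fluo4 calcium-sensitive dye fluorescence, kinetic, 1 Hz baseline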
TRPC6 activator = activates the mouse TRPC6 cation channel; B-score at 10 µM; Q61143; AID 2550; HEK293-TRPC6 membrane potential dye fluorescence; stronger effect = higher value; 310,000 tested, 0.13% active;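 active = B-score of the integrated fluorescence ratio above library mean plus 3 SD, and starting fluorescence ratio within library mean plus 5 SD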;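 note: higher score means more depolarization so channel activation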
TRPC4 block = blocks the mouse TRPC4 cation channel; Q9QUQ5; HEK293 TRPC4beta/mu-opioid, DAMGO-evoked Fluo4 calcium flux; stronger effect = lower value; B-score at 10 µM; 300,000 tested, 0.39% active; AID 2247;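 active = B-score over 3 SD under the library average, no early fluorescence shift, positive overall ratio signal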
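Signal: kinetic Fluo4 fluorescence imaging of calcium influx. Material: stable TRPC4beta/mu-opioid receptor HEK293 cells. Probe or stimulus: DAMGO in two steps, submaximal then maximal.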
TRPC4 PAM = TRPC4 (mouse) allosteric potentiation. Q9QUQ5. HEK293 TRPC4beta/mu-opioid, DAMGO EC20, Fluo-4 Ca2+ flux; stronger effect = higher value. B-score at 10 µM. 310,000 tested, 0.42% active;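 active = B-score of calcium response area above 5 SD of library B-scores, with initial fluorescence ratio within 5 SD of library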;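 note: B-score of integrated fluorescence ratio over time as area under calcium response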
TRPC6 inh = inhibitors of mouse TRPC6 channel; Q61143; HEK293-TRPC6, membrane potential dye, ACh-evoked depolarization; stronger effect = lower value; B-score at 10 µM; 310,000 tested, 1.1% active; AID 2553;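 active = B-score under library mean minus 3 SD, initial fluorescence not abnormally high, positive integrated signal ratio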;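 note: B-score derived from integrated fluorescence ratio over the kinetic read; more negative B-score means stronger inhibition of depolarization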
* marks the source's active call; other numbers are inactive results; i = inactive.

SMILES	TRPC4 act	TRPC6 activator	TRPC4 block	TRPC4 PAM	TRPC6 inh
CC1CN(C(=O)c2ccc(NS(=O)(=O)c3ccc(C(C)(C)C)cc3)cc2)CC(C)O1 (stereo unspecified)	89*	i	i	i	i
COc1cc2c(cc1OC)CN(Cc1cc(=O)n3c(-c4ccccc4)csc3n1)CC2	122*	i	i	i	i
Cc1ccc2c(c1)NC(=O)C(CC(=O)NCCCN1CCCCC1C)O2 (stereo unspecified)	i	i	i	i	i
Cc1cc(Nc2ccccc2)nc(NCc2ccccc2)n1	i	i	-6*	i	i
Cc1ccc(C)c(-n2cc(CNC(C)Cn3cncn3)c(-c3ccccc3)n2)c1 (stereo unspecified)	66*	i	i	i	i
Cc1ccc(S(=O)(=O)NC(=O)N2CCN(Cc3c(F)cccc3Cl)CC2)cc1	i	i	i	21*	i
O=C1OCC(c2ccc(Cl)s2)=C1c1ccccc1[N+](=O)[O-]	i	i	i	i	i
Cc1cc(C)c2nc(N3CCC(C(=O)NCc4ccccn4)CC3)sc2c1	i	i	i	i	i
CN1CCC(=C2c3ccccc3CC(=O)c3sccc32)CC1	i	i	i	i	i
c1ccc(COc2cccc(CNCc3ccccn3)c2)cc1	i	i	i	i	i
CC(C)CCN1CCN(Cc2ccsc2)CC1CCO (stereo unspecified)	i	i	-8*	i	i
Cc1ccc(C)c(CN2CCC(CNC(=O)Nc3ccc(C)c(C)c3)CC2)c1	i	i	i	11*	i
CC(C)Sc1nc2ncnc(N)c2[nH]1	i	i	i	i	i
CCCCN(C)CCC(=O)Nc1ccc2c(c1)CCC2	63*	i	i	i	i
O=[N+]([O-])c1cc([N+](=O)[O-])c(Oc2cccnc2Br)cc1NN1CCCCC1	i	i	i	i	i
COc1ccc(-c2cc(C(=O)N3CC(C)CC(C)C3)c3ccccc3n2)cc1 (stereo unspecified)	i	i	i	18*	i
Nc1cc(=O)nc(SCC(=O)N2CCN(c3ccccc3)CC2)n1-c1ccc(F)cc1	i	i	-6*	i	i
Cc1sc2ncn(CC(=O)NCC(=O)N3CCN(c4ccccc4F)CC3)c(=O)c2c1C	i	i	i	i	i
Cc1ccc2nc(N(CCCN(C)C)C(=O)c3ccc(S(=O)(=O)N4CCCCCC4)cc3)sc2c1	43*	i	i	14*	i
O=[N+]([O-])c1cc(C(F)(F)F)ccc1NC1CCN(Cc2ccccc2)CC1	i	i	i	i	i
CCCCCc1ccc(OCCOCCn2c[n+](C)c3ccccc32)c(CCCCC)c1	51*	i	i	i	i
Cc1cc(-c2nnc(SCC(=O)Nc3ccccc3C(F)(F)F)o2)c(C)n1-c1ccccc1	i	i	i	i	i
O=C(Nc1ccncc1)c1ccc(Cl)c(S(=O)(=O)N2CCc3ccccc32)c1	95*	i	i	i	i
COC(=O)c1cc(CSC(=N)N)ccc1OCCC(C)C	i	i	i	i	i
CC(Sc1nnnn1-c1ccccc1)C(=O)Nc1ccc(N2CCN(C)CC2)cc1 (stereo unspecified)	47*	i	i	i	i
SMILES	TRPC4 act	TRPC6 activator	TRPC4 block	TRPC4 PAM	TRPC6 inh
CC(C)C1CC(CCNCc2ccc3c(c2)OCO3)(c2ccccc2)CCO1 (stereo unspecified)	122*	i	i	i	i
COc1ccc(CCN(C)C(=O)C2CCCN(C3CCN(Cc4ccccc4)CC3)C2)cc1OC (stereo unspecified)	131*	i	i	i	i
COc1cccc2sc(N(CCN(C)C)C(=O)c3ccc(S(=O)(=O)N4CCCC4)cc3)nc12	i	i	i	i	i
O=C(CCCN1C(=O)c2cccc3cccc(c23)C1=O)N1CCN(c2ccccc2)CC1	i	i	i	i	i
COc1ccc(OC)c(NC(=O)COC(=O)Cc2ccc(-c3ccccc3)cc2)c1	i	i	i	21*	i
Cc1cccc(OCCCCCn2ccnc2)c1	i	i	i	14*	i
Cc1cc(-c2sccc2C)nc(-n2cccc2)n1	i	i	-6*	i	i
O=C(NCCc1ccccn1)C(F)(F)C(F)(F)C(F)(F)C(F)(F)C(F)(F)C(F)F	128*	i	i	i	i
Cc1c(Cl)c(C(=O)Nc2nc3ccccc3n2CCN2CCCCC2)nn1C	i	i	i	i	-8.2*
Cc1cccc(C(=O)NCCC(=O)Nc2ccc(C#N)cc2)c1	i	i	i	i	i
COc1ccc(C(=O)COc2ccc(F)cc2)c(O)c1	i	i	i	i	i
CCCCCCc1c(O)nc(SCC(=O)O)[nH]c1=O	i	i	i	i	i
CCN(CC)S(=O)(=O)c1ccc(NC(=O)Cn2c(=O)oc3ccccc32)cc1	i	i	-6*	i	i
CN(C)S(=O)(=O)c1ccc(Cl)c(NC(=O)CN2CCCCCC2)c1	i	i	i	i	i
Cc1ccsc1/C=C(\C#N)C(=O)Nc1c(C)n(C)n(-c2ccccc2)c1=O	i	i	i	11*	i
CCCCn1c(SCC(=O)N2c3ccccc3Sc3ccccc32)nc2c1c(=O)n(C)c(=O)n2C	i	i	i	117*	i
COc1ccc2[nH]c(=O)c(CN(C(C)=O)C3CCCCC3)cc2c1	i	i	i	i	i
O=C(Cc1ccc(Br)cc1)NC1CCN(Cc2ccccc2)CC1	i	i	i	12*	i
CCc1cc(=O)oc2c3c(cc(OCC(=O)N[C@H](C(=O)O)[C@H](C)CC)c12)OC(C)(C)CC3	i	i	i	i	i
CCOC(=O)c1c(CSc2ccc(C)cc2)oc2ccc(O)cc12	i	i	i	i	i
Cn1c(N2CCCCC2)nc2c1c(=O)n(Cc1cccc(Br)c1)c(=O)n2C	i	i	i	i	i
C=CCSc1nsc(NC(=O)Nc2ccc(F)cc2)n1	i	i	i	11*	i
Cc1ccc(S(=O)(=O)c2cnc(-c3ccccc3)nc2N2CCN(C)CC2)cc1	i	i	-6*	i	i
